Measurements gathered from unrelated publications.
Each line is one published result; the experiments were not run side by side.
Target: Testis-specific serine/threonine-protein kinase 1 (TSSK1B, Homo sapiens, UniProt Q9BXA7)
One construct used (Q9BXA7 1-367): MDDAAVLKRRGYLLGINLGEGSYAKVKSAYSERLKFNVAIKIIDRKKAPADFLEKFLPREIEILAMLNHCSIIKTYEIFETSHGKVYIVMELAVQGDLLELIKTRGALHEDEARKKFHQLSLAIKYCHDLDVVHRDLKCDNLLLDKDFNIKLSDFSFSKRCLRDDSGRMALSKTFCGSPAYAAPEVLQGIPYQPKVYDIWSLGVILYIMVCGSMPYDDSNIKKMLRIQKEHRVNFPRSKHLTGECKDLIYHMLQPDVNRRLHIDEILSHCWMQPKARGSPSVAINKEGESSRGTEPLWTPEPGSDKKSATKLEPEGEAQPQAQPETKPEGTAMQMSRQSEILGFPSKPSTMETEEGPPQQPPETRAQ

Compound	read-out	method	concentration	remaining binding [%]
CSc1cccnc1N1CCN(Cc2nc3ccccc3[nH]2)CC1	cell-free assay	competition with immobilised ligand	1 µM	100
C=CC(=O)N1CCC(C(=O)NCC(=O)N2CCN(c3nc(-c4cnc(N)nc4C(F)F)nc(N4CCOCC4)n3)CC2)CC1	binding	competition with immobilised ligand	1 µM	95
Cn1cc(Cl)c2c(Oc3c(F)cc(Nc4cc(Cl)nc(N)n4)cc3F)ccnc21	cell-free assay	competition with immobilised ligand	0.1 µM	100
C[C@H]1CCN(c2nccc(-c3cnn4ncccc34)n2)C1	binding	–	1 µM	98
O=C(O)[C@@H]1[C@@H](Cn2nnc3ccccc3c2=O)CC[C@H]1C(=O)c1ccc(OCCC2CCOCC2)cc1	cell-free assay	competition with immobilised ligand	1 µM	100
O=C(c1ccc(Nc2ncc(Cl)c(-c3ccc(Cl)s3)n2)cc1)N1CCC(N2CCCC2)CC1	binding	competition with immobilised ligand	1 µM	49
COc1ccnn2ncc(-c3ccnc(N(C)C)n3)c12	binding	–	1 µM	100
c1cncc(-c2cccc(Nc3nccc(NC4CCCCC4)n3)c2)c1	binding	competition with immobilised ligand	10 µM	60
CCN1CCN(Cc2ccc(C(=O)Nc3ccc(C)c(Oc4ccc5c(c4)CC(=O)N5)c3)cc2C(F)(F)F)CC1	binding	competition with immobilised ligand	1 µM	93
COc1ccc2c(c1)O[C@H](c1ccc(OC)c(OC)c1)C[C@@H]2NC(=O)C1(c2ccc3c(c2)OC(F)(F)O3)CC1	cell-free assay	competition with immobilised ligand	1 µM	100
C[C@@H]1CN(c2ccc3ncc(-c4ccc5[nH]nc(C6CC6)c5c4)n3n2)C[C@H](C)O1	binding	competition with immobilised ligand	50 nM	78
C[C@@H](c1ccc(-n2cnc3c(N)ncnc32)cc1)N1CCc2nn(C)c(Cc3ccccc3)c2C1=O	binding	competition with immobilised ligand	0.1 µM	100
NS(=O)(=O)c1cc(NC(=O)C2(c3ccccc3Cl)CC2)ccc1Oc1cccc(Cl)c1	cell-free assay	competition with immobilised ligand	1 µM	100
O=C(NCCCN1CCOCC1)c1ccc(Nc2ncc(Cl)c(-c3ccc(Cl)s3)n2)cc1	binding	competition with immobilised ligand	1 µM	62
CN(C)c1ncc(F)c(-c2cnn3ncccc23)n1	binding	–	1 µM	100
O=C(c1ccc(Nc2ncc(Cl)c(-c3cc4ccccc4s3)n2)cc1)N1CCC(N2CCCC2)CC1	binding	competition with immobilised ligand	1 µM	85
CC(C)(C)c1ccc(-c2nc(CBr)nn2-c2cccc(O)c2)cc1	cell-free assay	competition with immobilised ligand	10 µM	81
N[C@H]1CCN(c2nccc(-c3cnn4ncccc34)n2)C1	binding	–	1 µM	100
O=C(Nc1c[nH]nc1C(=O)NC1CCNCC1)c1cc(F)cc(F)c1	binding	competition with immobilised ligand	1 µM	100
N#Cc1ccccc1CSc1nnc2c(n1)[nH]c1ccccc12	binding	competition with immobilised ligand	10 µM	100
CC1CCCN1c1nccc(-c2cnn3ncccc23)n1 (centres unmarked)	binding	–	1 µM	100
CC(C)CC(=O)N1CCc2nc(-c3ccc(Br)cc3)nc(N(C)Cc3ccccc3)c2C1	cell-free assay	competition with immobilised ligand	0.1 µM	99
CN(C)c1nccc(-c2cnc3ncccn23)n1	binding	–	1 µM	100
COc1cnc(Nc2cccc(S(N)(=O)=O)c2)nc1N1CCN(c2ccccc2)CC1	binding	competition with immobilised ligand	1 µM	100
CN(CCCC(F)(F)F)c1nccc(-c2cnn3ncccc23)n1	binding	–	1 µM	92
COc1cc(-c2cn(C3CCc4ccccc4N(CC(F)(F)F)C3=O)nn2)ccc1-n1ccc(C)n1 (centres unmarked)	cell-free assay	competition with immobilised ligand	1 µM	83
